Legend:
[1] = The relative effective concentration to induce same level of histone H4 acetylation of human T24 cells by MS-275 at 1 uM; assay type: functional, T-24
Histone deacetylase 1 = Histone deacetylase 1 (Homo sapiens, UniProt Q13547); experiment: Inhibitory activity on partially purified recombinant human Histone deacetylase 1 (HDAC-1)
DU-145 = experiment: Inhibitory concentration against prostate DU145 cell line; assay type: functional, cell-based; settings: Homo sapiens
Method in brief: (§1)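 MTT assay: cells exposed to a range of compound concentrations for 72 h at 37 °C, 5% CO2. MTT added at 0.5 mg/mL final for 4 h, then solubilized with DMF/SDS buffer (pH 4.7) overnight; absorbance at 570 with 630 reference. OD converted to cell numbers via a standard growth curve.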

HMEC = experiment: Inhibitory concentration against normal epithelial HMEC cell line; assay type: functional, cell-based; settings: Homo sapiens; method in brief: as §1
[2] = test system: Fibroblast MRHF cell line; experiment: Inhibitory concentration against normal fibroblast MRHF cell line; assay type: functional, cell-based; settings: Homo sapiens; method in brief: as §1
MCF7 = experiment: Inhibitory concentration against breast MCF-7 cell line; assay type: functional, cell-based; settings: Homo sapiens; method in brief: as §1
A549 = experiment: Inhibitory concentration against lung A549 cell line; assay type: functional, cell-based; settings: Homo sapiens; method in brief: as §1
NCI-H446 = experiment: Inhibitory concentration against lung H446 cell line; assay type: functional, cell-based; settings: Homo sapiens; method in brief: as §1
SW48 = experiment: Inhibitory concentration against colon SW48 cell line; assay type: functional, cell-based; settings: Homo sapiens; method in brief: as §1
MDA-MB-231 = experiment: Inhibitory concentration against breast MDA-MB-231 cell line; assay type: functional, cell-based; settings: Homo sapiens; method in brief: as §1
HCT-116 [3] = experiment: Inhibitory concentration against colon HCT116 cell line; assay type: functional, cell-based; settings: Homo sapiens; method in brief: as §1
HCT-116 [4] = experiment: In vivo percent inhibitory activity of intraperitoneally administered compound (40 mg/kg/day) against mice […] with HCT116 tumor; assay type: functional, Homo sapiens
Method in brief: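 CD1 nude mice (18–22 g) implanted with 30 mg fragments of serially passaged A549 or HCT116 tumor; randomized at ~100 mm3 mean tumor volume, six per group. Daily intraperitoneal dosing (7 days/week) for 21 days, compound dissolved in DMSO; vehicle-only controls. Body weight and tumor volume monitored three times weekly; percent tumor growth inhibition versus vehicle.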

T-24 = experiment: Inhibitory concentration against bladder T24 cell line; assay type: functional, cell-based; settings: Homo sapiens; method in brief: as §1

Histone deacetylase 1, sequence (Q13547 whole entry): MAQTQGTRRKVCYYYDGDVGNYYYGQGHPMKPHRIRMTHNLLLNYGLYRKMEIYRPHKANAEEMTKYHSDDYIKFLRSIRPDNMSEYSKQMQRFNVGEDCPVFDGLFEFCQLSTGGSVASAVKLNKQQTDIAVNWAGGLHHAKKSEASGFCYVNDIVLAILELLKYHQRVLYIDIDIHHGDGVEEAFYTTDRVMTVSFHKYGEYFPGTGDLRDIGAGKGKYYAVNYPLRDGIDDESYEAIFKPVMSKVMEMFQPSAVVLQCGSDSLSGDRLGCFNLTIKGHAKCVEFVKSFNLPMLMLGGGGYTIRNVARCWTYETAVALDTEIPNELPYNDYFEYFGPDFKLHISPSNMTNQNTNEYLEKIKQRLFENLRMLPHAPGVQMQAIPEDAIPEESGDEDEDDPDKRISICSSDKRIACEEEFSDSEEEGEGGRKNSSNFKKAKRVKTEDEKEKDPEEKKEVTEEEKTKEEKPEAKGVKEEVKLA

## O=C(/C=C/c1ccc(NS(=O)(=O)c2ccc(-c3ccccc3)cc2)cc1)NO
[1]
  EC: 1 µM

## COc1ccc(NS(=O)(=O)c2ccc(/C=C/C(=O)NO)cc2)cc1OC
Histone deacetylase 1
  IC50: 0.05 µM

## Cc1ccc(S(=O)(=O)Nc2ccc(/C=C/C(=O)Nc3ccccc3N)cc2)cc1
DU-145
  IC50: 2 µM
HMEC
  IC50: > 37 µM
[2]
  IC50: > 37 µM
MCF7
  IC50: 6 µM
A549
  IC50: 8 µM
NCI-H446
  IC50: 1 µM
SW48
  IC50: 10 µM
MDA-MB-231
  IC50: 2 µM
HCT-116 [3]
  IC50: 4 µM
HCT-116 [4]
  Inhibition: 55%
T-24
  IC50: 8 µM

## COc1ccc(NC(=O)Nc2ccc(/C=C/C(=O)NO)cc2)cc1OC
Histone deacetylase 1
  IC50: 1 µM
[1]
  EC: >25 µM

## COc1ccc(NS(=O)(=O)c2ccc(/C=C/C(=O)Nc3ccccc3N)cc2)cc1OC
Histone deacetylase 1
  IC50: 3 µM

## Nc1ccccc1NC(=O)/C=C/c1ccc(NS(=O)(=O)c2ccc(-c3ccccc3)cc2)cc1
DU-145
  IC50: 15 µM
HMEC
  IC50: > 36 µM
[2]
  IC50: > 25 µM
MCF7
  IC50: 29 µM
A549
  IC50: 18 µM
NCI-H446
  IC50: 8 µM
SW48
  IC50: 30 µM
[1]
  EC: 15 µM
MDA-MB-231
  IC50: 18 µM
HCT-116 [3]
  IC50: 15 µM
T-24
  IC50: > 36 µM

## Cc1ccc(NS(=O)(=O)c2ccc(/C=C/C(=O)NO)cc2)cc1
Histone deacetylase 1
  IC50: 0.2 µM
[1]
  EC: 1 µM

## CN(C)c1cccc2c(S(=O)(=O)Nc3ccc(/C=C/C(=O)NO)cc3)cccc12
Histone deacetylase 1
  IC50: 0.2 µM
[1]
  EC: 5 µM

## O=C(O)/C=C/c1ccc(NS(=O)(=O)c2ccc(-c3ccccc3)cc2)cc1
Histone deacetylase 1
  IC50: > 25 µM

## Nc1ccccc1NC(=O)/C=C/C#Cc1ccc(NS(=O)(=O)c2ccccc2)cc1
Histone deacetylase 1
  IC50: 5 µM

## Nc1ccccc1NC(=O)/C=C/c1ccc(NS(=O)(=O)c2cccc3oc4ccccc4c23)cc1
Histone deacetylase 1
  IC50: 0.4 µM
[1]
  EC: 10 µM

## O=C(/C=C/c1ccc(NS(=O)(=O)c2cccc3oc4ccccc4c23)cc1)NO
Histone deacetylase 1
  IC50: 0.04 µM
[1]
  EC: 1 µM

## O=C(/C=C/c1ccc(NS(=O)(=O)c2cccc3ccccc23)cc1)NO
[1]
  EC: 5 µM

## Nc1ccccc1NC(=O)/C=C/c1ccc(NS(=O)(=O)c2cccc3ccccc23)cc1
Histone deacetylase 1
  IC50: 3 µM
[1]
  EC: 10 µM

## Cc1ccc(S(=O)(=O)Nc2ccc(/C=C/C(=O)NO)cc2)cc1
[1]
  EC: 10 µM

## Cc1ccc(NS(=O)(=O)c2ccc(/C=C/C(=O)Nc3ccccc3N)cc2)cc1
DU-145
  IC50: 7 µM
HMEC
  IC50: > 41 µM
[2]
  IC50: 34 µM
MCF7
  IC50: 11.5 µM
A549
  IC50: 9.5 µM
Histone deacetylase 1
  IC50: 2 µM
NCI-H446
  IC50: 2 µM
SW48
  IC50: 6.5 µM
MDA-MB-231
  IC50: 9 µM
HCT-116 [3]
  IC50: 3.5 µM
HCT-116 [4]
  Inhibition: 37%
T-24
  IC50: 6.5 µM

## COc1ccc(S(=O)(=O)Nc2ccc(/C=C/C(=O)Nc3ccccc3N)cc2)cc1
DU-145
  IC50: 5 µM
HMEC
  IC50: 38 µM
MCF7
  IC50: 8 µM
A549
  IC50: 10 µM
Histone deacetylase 1
  IC50: 1 µM
NCI-H446
  IC50: 2 µM
SW48
  IC50: 4 µM
[1]
  EC: 1 µM
MDA-MB-231
  IC50: 6 µM
HCT-116 [3]
  IC50: 2.5 µM
T-24
  IC50: 8 µM

## O=C(/C=C/c1ccc(NS(=O)(=O)c2cccc3cccnc23)cc1)NO
[1]
  EC: 25 µM

## Nc1ccccc1NC(=O)/C=C/c1ccc(S(=O)(=O)Nc2ccc(-c3ccccc3)cc2)cc1
Histone deacetylase 1
  IC50: 1 µM
[1]
  EC: 5 µM

## O=C(/C=C/c1ccc(S(=O)(=O)Nc2ccc(-c3ccccc3)cc2)cc1)NO
[1]
  EC: 1 µM

## COc1ccc(S(=O)(=O)Nc2ccc(/C=C/C(=O)NO)cc2)cc1
[1]
  EC: 5 µM

## COc1ccc(S(=O)(=O)Nc2ccc(/C=C/C(=O)NO)cc2)cc1OC
DU-145
  IC50: 0.75 µM
HMEC
  IC50: 20 µM
[2]
  IC50: 5 µM
MCF7
  IC50: 1.5 µM
A549
  IC50: 2 µM
NCI-H446
  IC50: 0.4 µM
SW48
  IC50: 0.8 µM
[1]
  EC: 1 µM
MDA-MB-231
  IC50: 0.7 µM
HCT-116 [3]
  IC50: 0.2 µM
T-24
  IC50: 2 µM

## Nc1ccccc1NC(=O)c1ccc(CNC(=O)OCc2cccnc2)cc1 [ENTINOSTAT]
DU-145
  IC50: 1 µM
HMEC
  IC50: > 37 µM
[2]
  IC50: > 37 µM
MCF7
  IC50: 5 µM
A549
  IC50: 8 µM
NCI-H446
  IC50: 1 µM
SW48
  IC50: 5 µM
MDA-MB-231
  IC50: 3 µM
HCT-116 [3]
  IC50: 0.6 µM
T-24
  IC50: 2.5 µM

## O=C(/C=C/C#Cc1cccc(NS(=O)(=O)c2ccccc2)c1)NO [OXAMFLATIN]
Histone deacetylase 1
  IC50: 0.1 µM

## CC(/C=C/C(=O)NO)=C\[C@@H](C)C(=O)c1ccc(N(C)C)cc1 [TRICHOSTATIN]
DU-145
  IC50: 3.5 µM
HMEC
  IC50: 32 µM
[2]
  IC50: 36 µM
MCF7
  IC50: 10 µM
A549
  IC50: 4.5 µM
NCI-H446
  IC50: 1.5 µM
SW48
  IC50: 5 µM
MDA-MB-231
  IC50: 3.5 µM
HCT-116 [3]
  IC50: 0.9 µM
T-24
  IC50: 4 µM
